The list is not random: actives were taken first. Their share in the collection is about 2.3%.
MsrA inh: inhibits bovine methionine sulfoxide reductase A; inhibition, % at 15.5 µM; hit rate 0.75% among 360,000; purified bovine MsrA, absorbance read-out; AID 651718;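 note: 0% = vehicle wells with enzyme and 100% = reference inhibitor wells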
MC4R antagonist: antagonists of human melanocortin 4 receptor (MC4R); P32245; MC4R-expressing cells, MTII-stimulated cAMP, LANCE TR-FRET; inhibition, % at 6.5 µM; hit rate 0.48% among 360,000;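 active = inhibition above its plate's cutoff, the mean of tested wells on that plate plus 3 SD, cut at about 29% in these data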;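 note: 0% = Melanotan II alone and 100% = Melanotan II plus saturating MCL0020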
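Test system: U2OS cells stably expressing human melanocortin 4 receptor (MC4R); also added: Melanotan II challenge; compound: 6.5 µM single dose; timing: 30-min compound preincubation, 1-h Melanotan II challenge, 1-h detection, room temperature; signal: Eu-cAMP/anti-cAMP TR-FRET, emission 671 nm; repeats: one well per compound, no replicates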
MsrA act: activators of bovine methionine sulfoxide reductase A; purified bovine MsrA, absorbance read-out; activation, % at 10.6 µM; hit rate 0.3% among 360,000; in the data active = activation above about 7.5%;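 note: 0% = vehicle and 100% = reference activator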
MC4R barr agon: agonists of human melanocortin 4 receptor (MC4R) beta-arrestin | activation, % at 8.9 µM | P32245 | U2OS MC4R beta-arrestin complementation, luminescence; percent of melanotan II response, DMSO zero | hit rate 0.98% among 360,000 | AID 540308;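 active = activation above a per-plate cutoff, the mean activation of sample wells on that plate plus 3 SD, cut at about 8% in these data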
U2OS cAMP counter: nonselective cAMP signaling inhibitor, MC4R antagonist counter-screen | hit rate 26% among 1,600 | inhibition, % at 6.5 µM | parental U2OS, forskolin cAMP, LANCE TR-FRET | shares compounds with MC4R antagonist | AID 602193;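 active = mean inhibition over triplicates above the low-control well mean plus 3 SD, set per campaign, cut at about 13% in these data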;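 note: signal is single emission at 671 nm which falls as cellular cAMP rises; 0% = forskolin-stimulated wells and 100% = buffer without forskolin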
MC4R antag conf: human MC4R cAMP antagonism confirmation | inhibition, % at 6.5 µM | AID 602195 | hit rate 27% among 1,600 | shares compounds with MC4R antagonist | MC4R-expressing cells, MTII-stimulated cAMP, TR-FRET; in the data active = inhibition above about 29%;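 note: 0% = agonist stimulated wells alone and 100% = agonist stimulated wells plus saturating reference antagonist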
MC4R barr conf: human MC4R beta-arrestin agonism confirmation. shares compounds with MC4R barr agon. U2OS MC4R beta-arrestin recruitment, luminescence; scaled DMSO 0%, Melanotan II 100%. activation, % at 8.9 µM. hit rate 31% among 2,400. AID 602192;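 active = mean activation across replicates above the hit cutoff set in the earlier primary screen, cut at about 8% in these data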
MOR-DOR barr ag: activates mu-delta opioid heterodimer, MC4R agonist counter-screen; shares compounds with MC4R barr agon; U2OS PathHunter beta-arrestin, beta-gal luminescence; percent of deltorphin B response, DMSO zero; activation, % at 9.2 µM; hit rate 5.8% among 2,400; AID 602194;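 active = mean activation across replicates exceeds the hit threshold derived in the earlier primary screen, cut at about 18% in these data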;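 note: 100% = deltorphin B at 0.9 µM final and 0% = DMSO alone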
Target sequence (P35372 whole entry, looked up): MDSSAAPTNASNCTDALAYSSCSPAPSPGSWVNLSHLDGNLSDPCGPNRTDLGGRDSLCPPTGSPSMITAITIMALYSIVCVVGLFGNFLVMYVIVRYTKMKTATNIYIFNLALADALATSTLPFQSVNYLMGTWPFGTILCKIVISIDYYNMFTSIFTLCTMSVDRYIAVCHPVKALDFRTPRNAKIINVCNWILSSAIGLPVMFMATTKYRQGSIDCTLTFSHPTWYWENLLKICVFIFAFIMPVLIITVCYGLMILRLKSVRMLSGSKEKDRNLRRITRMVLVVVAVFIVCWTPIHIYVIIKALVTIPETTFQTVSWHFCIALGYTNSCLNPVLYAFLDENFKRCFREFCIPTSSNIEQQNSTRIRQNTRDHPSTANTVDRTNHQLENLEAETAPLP
Target sequence (P41143 whole entry, looked up): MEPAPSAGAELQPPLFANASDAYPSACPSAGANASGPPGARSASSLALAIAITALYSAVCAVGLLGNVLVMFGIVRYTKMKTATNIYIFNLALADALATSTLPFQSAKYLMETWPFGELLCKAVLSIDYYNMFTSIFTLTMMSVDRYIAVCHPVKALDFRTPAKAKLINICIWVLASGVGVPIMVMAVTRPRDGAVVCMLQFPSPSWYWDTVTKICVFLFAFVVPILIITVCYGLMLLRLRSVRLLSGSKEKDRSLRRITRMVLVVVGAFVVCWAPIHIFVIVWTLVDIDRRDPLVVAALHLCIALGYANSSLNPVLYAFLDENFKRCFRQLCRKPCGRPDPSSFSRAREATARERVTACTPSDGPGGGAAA
MsrA activ conf: confirmation of bovine methionine sulfoxide reductase A activators; purified bovine MsrA, absorbance read-out; activation, % at 10.6 µM; shares compounds with MsrA act; hit rate 12% among 1,000; in the data active = activation above about 4%;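 note: enzyme coupled to thioredoxin and thioredoxin reductase with NADPH; 0% = vehicle wells and 100% = reference activator wells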
MsrA inh confirm: bovine MsrA inhibition, confirmed; shares compounds with MsrA inh; purified bovine MsrA, absorbance read-out; inhibition, % at 15.5 µM; hit rate 41% among 2,300; AID 651822;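 note: coupled to thioredoxin reductase with NADPH and selenocystamine and DMSO as substrate; 0% = vehicle only and 100% = full effect of reference inhibitor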
Numbers without * were called inactive; . = not tested or not shown. Cut-off read from the data, not from the text of the source, unless noted: active = inhibition above about 4.5%; inactive = the rest.

SMILES	MsrA inh	MC4R antagonist	MsrA act	MC4R barr agon	MC4R barr conf	MOR-DOR barr ag	others
CN(CC(=O)Nc1ccccc1Cl)C(=O)COC(=O)c1ccc([N+](=O)[O-])s1	1	1	12*	-2	.	.	MsrA activ conf=2
CCOc1ccc(C(C(=O)NC2CCCCC2)N(C(=O)c2ccccn2)c2cccnc2)cc1 (stereo not drawn)	1	0	-6	1	.	.
COc1ccc(NC(=O)c2sc3cc(C(F)(F)F)cnc3c2-c2cccs2)cc1	1	3	-5	9.8*	-1	3
Cc1nc(NC(=O)c2cccc(-c3cc4ccccc4oc3=O)c2)ccc1Br	0	-5	-4	24*	17*	12
COc1cc(/C(C)=N/NC(=O)c2ccc(CSc3nncn3C)cc2)cc(OC)c1OC	1	4	3	-1	.	.
CCOC(=O)C(=O)N(C)c1c(CC)nc2c(OCc3cccc(Cl)c3)cccn12	0	8	2	-1	.	.
C/C=C/C(=O)Nc1nnc(-c2ccccc2C)s1	1	19	-2	19*	1	6
O=C(NN=Cc1ccc(F)cc1)C1CC1	0	-3	-2	0	.	.
NC(Cc1ccc(Cl)cc1)c1csc(NC(=O)Nc2ccccc2-c2ccccc2)n1 (stereo not drawn)	-1	13	-7	19*	11*	9
COC(=O)c1c(C)oc2ccc(N(C(=O)Oc3ccccc3)S(=O)(=O)c3ccc(Cl)c([N+](=O)[O-])c3)cc12	.	-4	-2	-1	.	.
C[C@H](CO)N1C[C@H](C)[C@@H](CN(C)Cc2ccccc2)OCCCC[C@H](C)Oc2ccc(N(C)C)cc2C1=O	0	4	8.7*	-1	.	.	MsrA activ conf=-3
Cc1cc(=O)[nH]c(-c2ccccc2)n1	-1	4	-3	-1	.	.
COc1ccccc1NC(=O)Nc1cc(C(C)C)ccc1C	-1	-4	-3	19*	-1	8
O=C(NC(=S)NCCCN1CCOCC1)c1ccco1	5.8*	29*	-2	1	.	.	U2OS cAMP counter=2;MC4R antag conf=-15;MsrA inh confirm=3
Cc1sc2nc(SCC(=O)N(C)C)[nH]c(=O)c2c1C	1	-5	-4	0	.	.
COc1ccc(NC(=O)COC(=O)[C@@H]2CCCN2S(=O)(=O)c2ccccc2F)c(OC)c1	1	11	-4	-1	.	.
O=C(COC(=O)c1ccc2[nH]c3c(c2c1)CCCC3)Nc1ccc(Cl)cc1Cl	-1	15	0	18*	10*	3
Cc1ccc(C(=O)Nc2nc(=O)n(C(=O)C3CC3)s2)cc1	-1	14	2	1	.	.
CCc1ccc(C2CC(c3ccccc3Cl)Nc3nc(N)nn32)cc1 (stereo not drawn)	1	7	9.4*	19*	14*	4	MsrA activ conf=-1
O=C(OCc1ccccc1)N1CCC2CC1c1c(Cl)cccc12 (stereo not drawn)	5.6*	30*	0	3	.	.	U2OS cAMP counter=-2;MC4R antag conf=-10;MsrA inh confirm=0
N#Cc1c(-c2ccccc2)c(C#N)c2nc3ccccc3n2c1N	1	8	-12	11*	1	4
CC1CCN(CCCNC(=O)c2ccc3c(=O)n(Cc4ccc(Cl)cc4)c(=S)[nH]c3c2)CC1	2	4	8.2*	13*	9.9*	9	MsrA activ conf=-3
COc1ccc(/C=N/NC(=O)c2ccc(COc3ccccc3Cl)o2)cc1	2	6	0	9.9*	6	4
COCC(=O)N(C)[C@H]1C[C@H]2c3[nH]c4ccccc4c3CCN2C(=O)[C@H]1[C@H](C)O	1	14	-1	-2	.	.
COc1cc(C(=S)N2CCOCC2)ccc1OC(=O)/C=C/c1ccco1	1	2	-15	0	.	.
SMILES	MsrA inh	MC4R antagonist	MsrA act	MC4R barr agon	MC4R barr conf	MOR-DOR barr ag	others
COc1ccc2nc(NC(=O)c3ccc4ncsc4c3)sc2c1	.	4	-8	2	.	.
CCCC(=O)NC1=C(Cl)C(=O)c2ccccc2C1=O	1	93*	9.2*	-1	.	.	U2OS cAMP counter=78*;MC4R antag conf=106*;MsrA activ conf=1
CCOC(=O)c1c(C)[nH]c(C(=O)CSc2ccc(Cl)cc2)c1C	0	-4	-5	25*	16*	6
O=c1cc(-c2ccco2)oc2ccccc12	4	2	3	-1	.	.
C=C(C(=O)c1ccccc1)C(C)CC(=O)c1ccccc1 (stereo not drawn)	-1	33*	8.5*	-1	.	.	U2OS cAMP counter=23*;MC4R antag conf=50*;MsrA activ conf=-1
COc1ccc(NC(=O)COc2nsnc2N2CCCCC2)cc1	2	7	-10	0	.	.
O=C(COC(=O)c1cncc(Br)c1)NC12CC3CC(CC(C3)C1)C2	0	1	9.3*	1	.	.	MsrA activ conf=-1
CCCn1c(/N=C/c2c[nH]c3ccccc23)nc2ccccc21	0	-4	-3	11*	1	5
Cc1cc(NS(=O)(=O)c2ccc(NC(=O)c3cnc4sccn4c3=O)cc2)nc(C)n1	1	3	-5	0	.	.
CCN(CC)C(=O)C(C)N(C#N)c1nc(SC)nc(N(C)C)n1 (stereo not drawn)	3	0	-5	0	.	.
CCc1nnc(NCn2nc(C)cc2C)s1	0	13	-2	1	.	.
CC1=C(C(N)=O)C(c2ccc(Br)cc2)n2nc(CCCO)nc2N1 (stereo not drawn)	0	15	-3	-1	.	.
Cc1cccc(OCCC(=O)OC(C)C(=O)Nc2ccc(Cl)cn2)c1 (stereo not drawn)	0	12	15*	-2	.	.	MsrA activ conf=-2
Cc1cccc(OCC(=O)Nc2ccc3c4c(cccc24)CC3)c1C	1	-1	-4	31*	2	4
O=C(Cn1nc(C(=O)O)c2ccccc2c1=O)Nc1cc(Cl)cc(Cl)c1	1	2	-6	12*	0	5
O=C(c1ccco1)N1CCN(C2=NS(=O)(=O)c3ccccc32)CC1	1	9	0	0	.	.
O=[N+]([O-])c1cccc(COc2ccc(CN3CCOCC3)cc2)c1	1	-3	-5	-2	.	.
Cc1ccc(NC(=O)Nc2nc3ccccc3s2)cc1NC(=O)Nc1nc2ccccc2s1	1	0	-1	10*	10*	10
O=C(CC1S/C(=N/N=C/c2cccs2)NC1=O)Nc1ccccc1F (stereo not drawn)	0	-3	-10	1	.	.
COc1ccc(NC(=O)c2c(Nc3ccccc3)sc(C(=O)c3ccc(F)cc3)c2N)cc1	-1	1	-2	12*	14*	9
